Experimental data from different studies.
Compare with care: the assays were run in different laboratories.
Target: Serine/threonine-protein kinase D2 (PRKD2, Homo sapiens, UniProt Q9BZL6)
Sequence (Q9BZL6 1-878, as in one of the studies): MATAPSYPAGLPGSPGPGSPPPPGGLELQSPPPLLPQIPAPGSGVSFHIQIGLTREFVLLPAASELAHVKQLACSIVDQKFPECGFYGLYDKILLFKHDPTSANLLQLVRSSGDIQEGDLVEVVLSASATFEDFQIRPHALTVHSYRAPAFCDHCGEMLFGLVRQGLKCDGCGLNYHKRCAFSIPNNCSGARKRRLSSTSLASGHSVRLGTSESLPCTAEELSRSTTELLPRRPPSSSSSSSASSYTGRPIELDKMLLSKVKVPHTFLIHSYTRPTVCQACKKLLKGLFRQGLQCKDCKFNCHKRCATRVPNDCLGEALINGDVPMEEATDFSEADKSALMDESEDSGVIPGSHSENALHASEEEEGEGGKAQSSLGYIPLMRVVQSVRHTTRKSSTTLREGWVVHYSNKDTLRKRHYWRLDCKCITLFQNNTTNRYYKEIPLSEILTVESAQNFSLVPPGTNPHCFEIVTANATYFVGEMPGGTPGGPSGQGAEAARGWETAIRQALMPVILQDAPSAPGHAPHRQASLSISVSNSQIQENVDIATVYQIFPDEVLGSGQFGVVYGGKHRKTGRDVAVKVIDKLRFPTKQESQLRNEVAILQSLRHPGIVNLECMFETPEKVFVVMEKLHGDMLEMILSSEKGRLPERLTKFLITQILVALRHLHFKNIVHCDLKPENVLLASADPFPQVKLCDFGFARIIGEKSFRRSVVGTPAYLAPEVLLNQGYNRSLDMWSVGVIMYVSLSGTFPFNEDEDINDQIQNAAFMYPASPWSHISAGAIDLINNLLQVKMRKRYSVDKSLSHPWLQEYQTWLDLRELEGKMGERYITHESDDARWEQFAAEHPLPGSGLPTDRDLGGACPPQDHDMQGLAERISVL

Structure (SMILES) | read-out | action | method | concentration | measurement | result
CC(C)CC(=O)N1CCc2nc(-c3ccc(Br)cc3)nc(N(C)Cc3ccccc3)c2C1 | cell-free assay |  | competition with immobilised ligand | 0.1 µM | remaining binding | 100%
N#CCCc1ccc2c(c1)-c1[nH]c3ccc([N+](=O)[O-])cc3c1CC(=O)N2 | cell-free assay |  |  | 0.5 µM | remaining signal | 94.2%
O=C(Nc1cnn(-c2csc(C(=O)NC3COC3)c2)c1)Nc1ccccc1Cl | enzyme activity | inhibitor |  | 5 µM | remaining activity | 92.8%
C[C@@]1(Cc2ccc(C#N)cc2)C(=O)N(c2cc(Cl)cc(Cl)c2)c2ncc(C(=O)NC3(c4nc(C5CCC5)no4)CC3)n21 | cell-free assay |  | competition with immobilised ligand | 1 µM | remaining binding | 100%
CC(C)(O)[C@H]1CC[C@H](Nc2ccc3ncc(-c4cccc(C(F)(F)F)c4)n3n2)CC1 | enzyme activity | inhibitor |  | 1 µM | remaining activity | 92%
Cn1c2c(Cl)c(Cl)ccc2c2cc[nH]c(=O)c21 | thermal stability |  | DSF | 10 µM | ΔTm | 0.4 °C
CCCCN(CCCC)C(=O)CN1C[C@H](c2cc(OC)c3c(c2)OCO3)[C@@H](C(=O)O)[C@@H]1CC(C)(C)CCC | cell-free assay |  | competition with immobilised ligand | 1 µM | remaining binding | 100%
Cc1ccc(Nc2nccc(N(C)c3ccc4c(C)n(C)nc4c3)n2)cc1S(N)(=O)=O | enzyme activity | inhibitor |  | 0.3 µM | inhibition | 9%
COc1cccc2c(NCc3ccccc3)nc(-n3c(N)nc4ccccc43)nc12 | target engagement in cells | inhibitor | chemoproteomics | 20 mM | inhibition | -4.3%
Cc1ccc(C(=O)Nc2ccc(CN3CCN(C)CC3)c(C(F)(F)F)c2)cc1C#Cc1cnc2cccnn12 | enzyme activity | inhibitor |  | 23.5 nM | remaining activity | 95%
O=S1(=O)N=C(NCc2ccc(OC(F)(F)F)cc2)Nc2cc(Cl)ccc21 | binding |  | competition with immobilised ligand | 10 µM | inhibition | > 90%
Cc1ccc(NC(=O)c2ccc(C)c(C(F)(F)F)c2)cc1C#Cc1nn(C2CCC(O)CC2)c2ncnc(N)c12 (stereo not shown) | cell-free assay |  |  | 10 µM | remaining signal | 108%
COc1cc2c(N3CCN(C(=O)Nc4ccc(OC(C)C)cc4)CC3)ncnc2cc1OCCCN1CCCCC1 | cell-free assay |  |  | 0.5 µM | remaining signal | 96.4%
CC1(C)NC(=O)c2[nH]c3c(Cl)c(Cl)ccc3c2C1C#N (stereo not shown) | thermal stability |  | DSF | 10 µM | ΔTm | -0.1 °C
CN([C@@H]1CCc2c(CC(=O)O)c3ccccc3n2C1)S(=O)(=O)c1ccc(F)cc1 | cell-free assay |  | competition with immobilised ligand | 1 µM | remaining binding | 100%
CNC(=O)c1cc(Oc2ccc(NC(=O)Nc3ccc(Cl)c(C(F)(F)F)c3)cc2)ccn1 | enzyme activity | inhibitor |  | 0.3 µM | inhibition | 5%
CCCS(=O)(=O)Nc1ccc(F)c(C(=O)c2c[nH]c3ncc(-c4ccc(Cl)cc4)cc23)c1F | enzyme activity | inhibitor |  | 1 µM | inhibition | < 10%

Structure (SMILES) | read-out | action | method | concentration | measurement | result
Nc1cnc(N2CCc3cc(S(=O)(=O)Nc4c(F)cc(Cl)cc4F)cc(N4CCCC4=O)c32)nc1 | cell-free assay |  | competition with immobilised ligand | 1 µM | remaining binding | 100%
CN1CC(Oc2cnc(C#N)cc2-c2ccn3nc(NC(=O)C4CC4)cc3c2)C1 | enzyme activity | inhibitor |  | 1 µM | inhibition | -22%
COc1ccc(COc2ccc(Cc3cnc(N)nc3N)cc2OC)cc1 | cell-free assay |  |  | 0.5 µM | remaining signal | 99.4%
Cn1cnc(Br)c1C1=CN(c2ncnc3[nH]cnc23)CCS1 | enzyme activity | inhibitor | radiometric | 50 nM | inhibition | 19.1%
CC(C)(C)c1nc2c(s1)c1nc(N)ncc1c1ccc(NS(=O)(=O)c3c(F)cccc3F)c(F)c12 | enzyme activity | inhibitor | radiometric | 1 µM | remaining activity | 79%
Cn1c2c(c3ccc(Cl)c(Cl)c31)C(C#N)C1(CCN(C(=O)OC(C)(C)C)CC1)NC2=O (racemic) | thermal stability |  | DSF | 10 µM | ΔTm | 0 °C
Cn1cncc1C1=CN(c2ncnc3[nH]cnc23)CCS1 | enzyme activity | inhibitor | radiometric | 2 µM | inhibition | 93.1%
Cn1c2c(c3ccc(Cl)c(Cl)c31)C(C#N)C1(CCCC1)NC2=O (stereo not shown) | thermal stability |  | DSF | 10 µM | ΔTm | -0.1 °C
CNc1cccc2cc(C(=O)Nc3ccc(C(=O)O)cc3)c(=O)[nH]c12 | enzyme activity | inhibitor |  | 10 µM | inhibition | 2.5%
CC/C(=N\NC(=O)NCc1cccc(O)c1)c1ccc(O)c(C)c1O | enzyme activity | inhibitor |  | 0.1 µM | inhibition | -11.5%
c1ccc(CNc2nc(N3CCOc4ccccc43)nc3c2CCCC3)cc1 | target engagement in cells | inhibitor | chemoproteomics | 20 mM | inhibition | -7.2%
CO[C@H]1CC[C@H](CNc2ccc(S(=O)(=O)NC(=O)c3ccc(N4CCN(CC5=C(c6ccc(Cl)cc6)CC(C)(C)CC5)CC4)cc3Oc3cnc4[nH]ccc4c3)cc2[N+](=O)[O-])CC1 | cell-free assay |  | competition with immobilised ligand | 1 µM | remaining binding | 100%
CCN(CC)CCNC(=O)c1c(C)[nH]c(/C=C2\C(=O)Nc3ccc(F)cc32)c1C | enzyme activity | inhibitor |  | 0.3 µM | inhibition | 30%
CCS(=O)(=O)c1cc2cc(C[C@@](O)(CC(C)(C)c3ccc(F)cc3C(N)=O)C(F)(F)F)[nH]c2cn1 | cell-free assay |  | competition with immobilised ligand | 1 µM | remaining binding | 89%
COc1cc2ncnc(Nc3ccc(Oc4ccccc4)cc3C)c2cc1OC | enzyme activity | inhibitor |  | 1 µM | inhibition | 9%
Cn1c2c(c3ccc(Cl)c(Cl)c31)C(C#N)C(C)(C)NC2=O (stereo not shown) | thermal stability |  | DSF | 10 µM | ΔTm | 0.2 °C
Cc1cc(C)c(-n2ccn3nc(-c4cccnc4)cc23)cc1NC(=O)c1cc(C#N)cc(S(F)(F)(F)(F)F)c1 | cell-free assay |  | competition with immobilised ligand | 0.1 µM | remaining binding | 100%
